In ChEMBL document CHEMBL2346519, “Substituted indolin-2-ones as p90 ribosomal S6 protein kinase 2 (RSK2) inhibitors: Molecular docking simulation and structure-activity relationship analysis” (Bioorg Med Chem, 2013):

Legend:
[1] = biological target: Hepatocyte growth factor receptor (Homo sapiens) (UniProt P08581); experiment: Inhibition of c-MET (unknown origin) at 10 uM after 10 mins by mobility shift assay relative to control
[2] = biological target: T1, Mitogen-activated protein kinase 14 (Homo sapiens, UniProt Q16539); details: 10 uM
T1 sequence (Q16539 whole entry): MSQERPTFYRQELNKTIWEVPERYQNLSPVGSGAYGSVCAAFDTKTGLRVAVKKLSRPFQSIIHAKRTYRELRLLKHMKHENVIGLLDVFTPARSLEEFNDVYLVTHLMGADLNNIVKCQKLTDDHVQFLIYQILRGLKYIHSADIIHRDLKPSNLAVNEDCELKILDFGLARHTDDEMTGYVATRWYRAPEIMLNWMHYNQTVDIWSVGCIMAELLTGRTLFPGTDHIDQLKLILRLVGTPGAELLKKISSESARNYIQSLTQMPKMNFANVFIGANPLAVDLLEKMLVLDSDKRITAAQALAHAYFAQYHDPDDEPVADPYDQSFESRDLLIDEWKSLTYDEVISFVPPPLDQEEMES

[3] = biological target: Tyrosine-protein kinase Lck (Homo sapiens) (UniProt P06239); details: 3 uM
[4] = biological target: Platelet-derived growth factor receptor alpha (Homo sapiens) (UniProt P16234); experiment: Inhibition of PDGFRalpha (unknown origin) at 10 uM after 10 mins by mobility shift assay relative to control
Chain of Platelet-derived growth factor receptor alpha (Homo sapiens) (P16234 whole entry): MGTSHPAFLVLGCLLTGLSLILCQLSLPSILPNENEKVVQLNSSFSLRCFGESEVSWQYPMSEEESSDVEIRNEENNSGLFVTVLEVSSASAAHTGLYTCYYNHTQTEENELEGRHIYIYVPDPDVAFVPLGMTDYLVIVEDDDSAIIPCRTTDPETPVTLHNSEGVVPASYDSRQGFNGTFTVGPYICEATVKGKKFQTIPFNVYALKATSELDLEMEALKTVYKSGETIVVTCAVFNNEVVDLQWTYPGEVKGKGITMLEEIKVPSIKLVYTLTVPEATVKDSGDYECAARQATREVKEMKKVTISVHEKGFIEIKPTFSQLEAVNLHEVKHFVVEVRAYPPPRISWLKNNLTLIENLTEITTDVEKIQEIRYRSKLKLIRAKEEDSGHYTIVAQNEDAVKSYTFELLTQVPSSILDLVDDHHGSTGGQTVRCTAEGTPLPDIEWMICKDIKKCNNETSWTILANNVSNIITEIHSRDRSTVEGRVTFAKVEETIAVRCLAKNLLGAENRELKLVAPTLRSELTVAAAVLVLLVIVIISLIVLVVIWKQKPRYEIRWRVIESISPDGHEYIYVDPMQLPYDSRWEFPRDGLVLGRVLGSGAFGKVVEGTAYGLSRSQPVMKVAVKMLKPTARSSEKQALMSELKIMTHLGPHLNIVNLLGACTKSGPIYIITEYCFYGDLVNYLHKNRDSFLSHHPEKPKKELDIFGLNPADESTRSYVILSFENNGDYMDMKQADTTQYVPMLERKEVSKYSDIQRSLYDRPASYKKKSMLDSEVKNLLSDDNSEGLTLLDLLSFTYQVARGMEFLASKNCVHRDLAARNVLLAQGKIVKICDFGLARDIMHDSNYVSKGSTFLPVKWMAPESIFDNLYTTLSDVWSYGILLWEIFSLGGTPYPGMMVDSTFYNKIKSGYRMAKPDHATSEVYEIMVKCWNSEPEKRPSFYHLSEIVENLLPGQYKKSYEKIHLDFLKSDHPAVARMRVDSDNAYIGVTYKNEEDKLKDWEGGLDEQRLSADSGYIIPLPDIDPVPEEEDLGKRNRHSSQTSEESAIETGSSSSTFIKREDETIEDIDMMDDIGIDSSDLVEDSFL

[5] = biological target: Glycogen synthase kinase-3 beta (Homo sapiens) (UniProt P49841); details: 3 uM
MCF7 = experiment: Cytotoxicity against human MCF7 cells assessed as growth inhibition after 48 hrs by MTT assay; assay type: functional, cell-based; details: MCF7, 48 h
Procedure, shortened: (§1)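 MCF-7 cells grown in DMEM plus 10% FBS and PC 3 cells in F-12K, both seeded at 5 × 10^3 per well. Cells were exposed to compounds at various concentrations for 48 h. MTT was then added for 4 h at 37 °C in 5% CO2, formazan was dissolved in DMSO, and absorbance was read at 570 nm. IC50 was taken from inhibition curves of three independent experiments and measured only where inhibition at 100 µM exceeded 50%.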

[6] = biological target: Fibroblast growth factor receptor 1 (Homo sapiens) (UniProt P11362); details: 10 uM
[7] = biological target: Ribosomal protein S6 kinase alpha-5 (Homo sapiens) (UniProt O75582); experiment: Inhibition of MSK1 (unknown origin) at 10 uM after 10 mins by mobility shift assay relative to control
[8] = biological target: T2, Ribosomal protein S6 kinase alpha-3 (Homo sapiens, UniProt P51812); experiment: Inhibition of RSK2 (unknown origin) using AKRRRLSSLRA as substrate at 10 uM after 60 mins by fluorescence assay relative to control
T2 sequence (P51812 whole entry): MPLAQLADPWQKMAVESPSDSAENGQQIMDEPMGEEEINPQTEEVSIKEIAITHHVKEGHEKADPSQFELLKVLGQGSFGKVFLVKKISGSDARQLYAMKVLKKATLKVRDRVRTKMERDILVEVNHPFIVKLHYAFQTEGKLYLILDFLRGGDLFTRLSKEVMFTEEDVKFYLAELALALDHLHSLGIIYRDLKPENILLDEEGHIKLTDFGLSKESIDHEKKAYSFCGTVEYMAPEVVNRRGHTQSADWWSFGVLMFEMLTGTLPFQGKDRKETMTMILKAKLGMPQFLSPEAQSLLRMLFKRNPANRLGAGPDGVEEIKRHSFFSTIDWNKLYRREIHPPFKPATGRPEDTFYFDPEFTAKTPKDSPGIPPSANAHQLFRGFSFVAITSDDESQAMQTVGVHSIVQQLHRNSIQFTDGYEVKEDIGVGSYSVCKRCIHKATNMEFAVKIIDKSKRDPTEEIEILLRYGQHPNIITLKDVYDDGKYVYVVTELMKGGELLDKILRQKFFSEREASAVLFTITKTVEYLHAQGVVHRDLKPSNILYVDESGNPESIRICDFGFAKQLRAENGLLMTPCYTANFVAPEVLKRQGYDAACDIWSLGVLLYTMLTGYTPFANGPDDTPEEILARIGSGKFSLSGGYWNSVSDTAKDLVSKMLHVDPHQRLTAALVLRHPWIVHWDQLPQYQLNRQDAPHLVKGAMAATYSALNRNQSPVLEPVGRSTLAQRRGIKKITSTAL

[9] = biological target: Fibroblast growth factor receptor 1 (Homo sapiens) (UniProt P11362); details: 3 uM
[10] = biological target: T1, Mitogen-activated protein kinase 14; details: 3 uM
[11] = biological target: T2, Ribosomal protein S6 kinase alpha-3; details: 3 uM
[12] = biological target: Ribosomal protein S6 kinase alpha-5 (Homo sapiens) (UniProt O75582); details: 3 uM
[13] = biological target: T2, Ribosomal protein S6 kinase alpha-3; experiment: Inhibition of RSK2 (unknown origin) using AKRRRLSSLRA as substrate after 60 mins by fluorescence assay
[14] = biological target: T3, RAC-alpha serine/threonine-protein kinase (Homo sapiens, UniProt P31749); experiment: Inhibition of AKT1 (unknown origin) at 3 uM after 10 mins by mobility shift assay relative to control
T3 sequence (P31749 whole entry): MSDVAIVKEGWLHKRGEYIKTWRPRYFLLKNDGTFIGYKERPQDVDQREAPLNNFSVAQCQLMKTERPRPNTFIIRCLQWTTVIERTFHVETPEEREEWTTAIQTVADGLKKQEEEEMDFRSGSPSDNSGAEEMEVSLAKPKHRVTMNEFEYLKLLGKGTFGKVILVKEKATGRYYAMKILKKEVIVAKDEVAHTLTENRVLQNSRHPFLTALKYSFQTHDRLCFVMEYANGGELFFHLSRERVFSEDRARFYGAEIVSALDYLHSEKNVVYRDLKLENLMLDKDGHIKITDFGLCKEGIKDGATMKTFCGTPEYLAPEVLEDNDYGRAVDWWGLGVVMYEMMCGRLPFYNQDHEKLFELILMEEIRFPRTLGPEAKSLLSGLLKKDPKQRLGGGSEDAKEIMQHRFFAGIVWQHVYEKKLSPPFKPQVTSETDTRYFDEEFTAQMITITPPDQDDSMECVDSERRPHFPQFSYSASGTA

[15] = biological target: T1, Mitogen-activated protein kinase 14; experiment: Inhibition of p38alpha (unknown origin) after 10 mins by mobility shift assay
[16] = biological target: Aurora kinase B (Homo sapiens) (UniProt Q96GD4); experiment: Inhibition of Aurora B (unknown origin) at 10 uM after 10 mins by mobility shift assay relative to control
Chain of Aurora kinase B (Homo sapiens) (Q96GD4 whole entry): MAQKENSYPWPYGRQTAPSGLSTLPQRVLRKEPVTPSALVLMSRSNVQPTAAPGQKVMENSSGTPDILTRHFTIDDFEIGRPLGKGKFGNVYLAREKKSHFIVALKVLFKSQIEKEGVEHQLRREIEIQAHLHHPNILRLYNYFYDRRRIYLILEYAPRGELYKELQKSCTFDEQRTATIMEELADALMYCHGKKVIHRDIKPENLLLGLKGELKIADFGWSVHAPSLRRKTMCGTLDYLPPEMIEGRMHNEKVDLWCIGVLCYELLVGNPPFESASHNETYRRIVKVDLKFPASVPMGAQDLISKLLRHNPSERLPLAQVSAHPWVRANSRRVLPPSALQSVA

[17] = biological target: Vascular endothelial growth factor receptor 2 (Homo sapiens) (UniProt P35968); experiment: Inhibition of KDR (unknown origin) at 3 uM after 10 mins by mobility shift assay relative to control
[18] = biological target: Proto-oncogene tyrosine-protein kinase Src (Homo sapiens) (UniProt P12931); details: 10 uM
[19] = biological target: Fibroblast growth factor receptor 3 (Homo sapiens) (UniProt P22607); details: 3 uM
[20] = biological target: Platelet-derived growth factor receptor alpha (Homo sapiens) (UniProt P16234); experiment: Inhibition of PDGFRalpha (unknown origin) at 3 uM after 10 mins by mobility shift assay relative to control
[21] = biological target: Glycogen synthase kinase-3 beta (Homo sapiens) (UniProt P49841); details: 10 uM
[22] = biological target: Vascular endothelial growth factor receptor 2 (Homo sapiens) (UniProt P35968); details: 10 uM
[23] = biological target: Tyrosine-protein kinase ABL1 (Homo sapiens) (UniProt P00519); experiment: Inhibition of ABL (unknown origin) at 10 uM after 10 mins by mobility shift assay relative to control
[24] = biological target: Fibroblast growth factor receptor 3 (Homo sapiens) (UniProt P22607); details: 10 uM
[25] = biological target: Tyrosine-protein kinase ABL1 (Homo sapiens) (UniProt P00519); experiment: Inhibition of ABL (unknown origin) at 3 uM after 10 mins by mobility shift assay relative to control
[26] = biological target: Serine/threonine-protein kinase pim-1 (Homo sapiens) (UniProt P11309); experiment: Inhibition of PIM1 (unknown origin) at 10 uM after 10 mins by mobility shift assay relative to control
[27] = biological target: Tyrosine-protein kinase Lck (Homo sapiens) (UniProt P06239); details: 10 uM
[28] = biological target: Protein kinase C alpha type (Homo sapiens) (UniProt P17252); experiment: Inhibition of PKC alpha (unknown origin) using PIP2 as substrate at 10 uM after 1 hr by Kinase-Glo assay relative to control
[29] = biological target: Tyrosine-protein kinase Lyn (Homo sapiens) (UniProt P07948); experiment: Inhibition of LYN-A (unknown origin) at 10 uM after 10 mins by mobility shift assay relative to control
[30] = biological target: Mast/stem cell growth factor receptor Kit (Homo sapiens) (UniProt P10721); details: 3 uM
[31] = biological target: Proto-oncogene tyrosine-protein kinase Src (Homo sapiens) (UniProt P12931); experiment: Inhibition of SRC (unknown origin) at 3 uM after 10 mins by mobility shift assay relative to control
[32] = biological target: Mitogen-activated protein kinase 9 (Homo sapiens) (UniProt P45984); experiment: Inhibition of JNK2 (unknown origin) at 3 uM after 10 mins by mobility shift assay relative to control
Chain of Mitogen-activated protein kinase 9 (Homo sapiens) (P45984 whole entry, looked up): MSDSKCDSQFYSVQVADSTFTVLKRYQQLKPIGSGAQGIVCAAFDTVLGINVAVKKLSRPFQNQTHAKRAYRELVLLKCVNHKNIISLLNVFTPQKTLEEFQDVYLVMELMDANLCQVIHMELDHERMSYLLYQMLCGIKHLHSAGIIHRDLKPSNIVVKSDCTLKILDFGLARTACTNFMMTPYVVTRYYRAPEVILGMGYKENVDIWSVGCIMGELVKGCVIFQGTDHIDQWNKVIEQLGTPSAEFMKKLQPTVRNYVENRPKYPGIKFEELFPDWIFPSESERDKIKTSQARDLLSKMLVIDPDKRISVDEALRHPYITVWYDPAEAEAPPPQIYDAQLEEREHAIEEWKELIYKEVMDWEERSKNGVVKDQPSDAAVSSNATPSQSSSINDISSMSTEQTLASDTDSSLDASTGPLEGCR

[33] = biological target: 3-phosphoinositide-dependent protein kinase 1 (Homo sapiens) (UniProt O15530); experiment: Inhibition of PDK1 (unknown origin) at 10 uM after 10 mins by mobility shift assay relative to control
[34] = biological target: Hepatocyte growth factor receptor (Homo sapiens) (UniProt P08581); experiment: Inhibition of c-MET (unknown origin) at 3 uM after 10 mins by mobility shift assay relative to control
[35] = biological target: Protein kinase C alpha type (Homo sapiens) (UniProt P17252); experiment: Inhibition of PKC alpha (unknown origin) using PIP2 as substrate at 3 uM after 1 hr by Kinase-Glo assay relative to control
[36] = biological target: T3, RAC-alpha serine/threonine-protein kinase; experiment: Inhibition of AKT1 (unknown origin) after 10 mins by mobility shift assay
[37] = biological target: 3-phosphoinositide-dependent protein kinase 1 (Homo sapiens) (UniProt O15530); experiment: Inhibition of PDK1 (unknown origin) at 3 uM after 10 mins by mobility shift assay relative to control
[38] = biological target: Tyrosine-protein kinase Lyn (Homo sapiens) (UniProt P07948); experiment: Inhibition of LYNA (unknown origin) at 3 uM after 10 mins by mobility shift assay relative to control
[39] = biological target: Aurora kinase B (Homo sapiens) (UniProt Q96GD4); experiment: Inhibition of Aurora B (unknown origin) at 3 uM after 10 mins by mobility shift assay relative to control
[40] = biological target: Ribosomal protein S6 kinase beta-1 (Homo sapiens) (UniProt P23443); experiment: Inhibition of p70S6K (unknown origin) at 10 uM after 10 mins by mobility shift assay relative to control
Chain of Ribosomal protein S6 kinase beta-1 (Homo sapiens) (P23443 whole entry, looked up): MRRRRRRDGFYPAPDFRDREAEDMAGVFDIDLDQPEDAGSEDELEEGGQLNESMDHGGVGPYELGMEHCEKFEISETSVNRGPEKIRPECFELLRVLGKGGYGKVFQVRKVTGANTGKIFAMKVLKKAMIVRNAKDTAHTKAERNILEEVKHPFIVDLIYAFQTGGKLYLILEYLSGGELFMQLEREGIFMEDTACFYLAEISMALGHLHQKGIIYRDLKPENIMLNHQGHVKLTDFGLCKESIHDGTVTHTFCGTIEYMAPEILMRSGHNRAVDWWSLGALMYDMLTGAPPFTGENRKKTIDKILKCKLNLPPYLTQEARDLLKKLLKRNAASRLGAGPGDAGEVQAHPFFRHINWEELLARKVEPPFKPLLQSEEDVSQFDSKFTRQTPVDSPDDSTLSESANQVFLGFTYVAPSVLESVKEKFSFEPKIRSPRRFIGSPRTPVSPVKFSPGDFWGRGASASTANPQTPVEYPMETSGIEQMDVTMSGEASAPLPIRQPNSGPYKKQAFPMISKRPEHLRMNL

[41] = biological target: Mitogen-activated protein kinase 3 (Homo sapiens) (UniProt P27361); experiment: Inhibition of ERK1 (unknown origin) at 10 uM after 10 mins by mobility shift assay relative to control
Chain of Mitogen-activated protein kinase 3 (Homo sapiens) (P27361 whole entry): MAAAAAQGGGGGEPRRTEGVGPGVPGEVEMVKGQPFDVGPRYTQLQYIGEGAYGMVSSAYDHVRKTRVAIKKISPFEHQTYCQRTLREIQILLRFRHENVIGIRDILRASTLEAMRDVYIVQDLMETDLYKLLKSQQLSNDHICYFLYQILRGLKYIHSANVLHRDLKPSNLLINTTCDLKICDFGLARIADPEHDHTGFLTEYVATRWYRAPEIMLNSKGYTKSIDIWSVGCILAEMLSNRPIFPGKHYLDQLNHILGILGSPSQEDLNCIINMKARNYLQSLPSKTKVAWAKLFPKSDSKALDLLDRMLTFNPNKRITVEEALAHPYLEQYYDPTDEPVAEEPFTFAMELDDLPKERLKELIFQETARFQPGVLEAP

[42] = biological target: Ribosomal protein S6 kinase beta-1 (Homo sapiens) (UniProt P23443); details: 3 uM
[43] = biological target: Mitogen-activated protein kinase 9 (Homo sapiens) (UniProt P45984); experiment: Inhibition of JNK2 (unknown origin) at 10 uM after 10 mins by mobility shift assay relative to control
PC-3 = experiment: Cytotoxicity against human PC3 cells assessed as growth inhibition after 48 hrs by MTT assay; assay type: functional, cell-based; details: PC-3, 48 h; procedure, shortened: as §1
[44] = biological target: Serine/threonine-protein kinase pim-1 (Homo sapiens) (UniProt P11309); experiment: Inhibition of PIM1 (unknown origin) at 3 uM after 10 mins by mobility shift assay relative to control
[45] = biological target: Mast/stem cell growth factor receptor Kit (Homo sapiens) (UniProt P10721); experiment: Inhibition of cKit (unknown origin) at 10 uM after 10 mins by mobility shift assay relative to control
[46] = biological target: Mitogen-activated protein kinase 3 (Homo sapiens) (UniProt P27361); details: 3 uM
[47] = biological target: T3, RAC-alpha serine/threonine-protein kinase; experiment: Inhibition of AKT1 (unknown origin) at 10 uM after 10 mins by mobility shift assay relative to control

inhibition [1]: 16% | inhibition [2]: 27% | inhibition [3]: 31% | inhibition [4]: 38% | inhibition [5]: 37% | inhibition [6]: 65% | inhibition [7]: 33% | inhibition [8]: 93.4% | inhibition [9]: 44% | inhibition [10]: 19% | inhibition [11]: 61% | inhibition [12]: 31% | IC50 [13]: 500 nM | inhibition [14]: 7.8% | IC50 [15]: 11 nM | inhibition [16]: 34% | inhibition [17]: 39% | inhibition [18]: 55% | inhibition [19]: 44% | inhibition [20]: 20% | inhibition [21]: 40% | inhibition [22]: 65% | inhibition [23]: 67% | inhibition [24]: 65% | inhibition [25]: 43% | inhibition [26]: 4.7% | inhibition [27]: 55% | inhibition [28]: 13% | inhibition [29]: 49% | inhibition [30]: 55% | inhibition [31]: 30% | inhibition [32]: 36% | inhibition [33]: 6.2% | inhibition [34]: 12% | inhibition [35]: 4.4% | IC50 [36]: 11 nM | inhibition [37]: 6.7% | inhibition [38]: 25% | inhibition [39]: 25% | inhibition [40]: 71% | inhibition [41]: 57% | inhibition [42]: 44% | inhibition [43]: 71% | inhibition [44]: 4.2% | inhibition [45]: 64% | inhibition [46]: 31% | inhibition [47]: 8.3%
SMILES: O=C1Nc2ccccc2/C1=C/c1c[nH]nc1-c1ccccc1[N+](=O)[O-]
IC50 (MCF7): 14.8 µM | IC50 (PC-3): 9.32 µM
